In ChEMBL document CHEMBL4346736, “Anti-proliferative activity and structure-activity relationship of honokiol derivatives” (Bioorg Med Chem, 2019):
Blank lines part the entries; values can stand above or below the compound they belong to.

How the values were obtained:
[1] = Partition coefficient, log P of the compound; format: physicochemical; conditions: octanol/water
HepG2 [2] = assay: Antiproliferative activity against human HepG2 cells after 48 hrs by MTT assay; format: functional, cell-based; conditions: HepG2, 48 h
How it was run: (§1)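 Cells from the Institute of Cell Biology, CAS (Shanghai), grown in RPMI-1640 with 10% FBS and 100 U/mL penicillin-streptomycin at 37 °C under 5% CO2. Cells were exposed to compounds for 48 h, and viability was read by MTT (or MTS). IC50, the concentration giving 50% inhibition, was calculated by the Logit method. Data are representative of 3 independent experiments.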

K562 [3] = assay: Antiproliferative activity against human K562 cells after 48 hrs by MTT assay; format: functional, cell-based; conditions: K562, 48 h; how it was run: as §1
A549 = assay: Antiproliferative activity against human A549 cells after 48 hrs by MTT assay; format: functional, cell-based; conditions: A549, 48 h; how it was run: as §1
K562 [4] = assay: Antiproliferative activity against human K562 cells; format: functional, cell-based; how it was run: as §1
HepG2 [5] = assay: Antiproliferative activity against human HepG2 cells; format: functional, cell-based; how it was run: as §1
HCT-116 = assay: Antiproliferative activity against human HCT116 cells after 72 hrs by MTT assay; format: functional, cell-based; conditions: HCT-116, 72 h
HepG2 [6] = assay: Antiproliferative activity against human HepG2 cells after 72 hrs by MTT assay; format: functional, cell-based; conditions: HepG2, 72 h
NCI-H1975 = assay: Antiproliferative activity against human NCI-H1975 cells after 72 hrs by MTT assay; format: functional, cell-based; conditions: NCI-H1975, 72 h

logP [1]: 4.77
Structure (SMILES): C=CCc1ccc(O)c(-c2cccc(CC=C)c2O)c1

logP [1]: 4.36
Structure (SMILES): C=CCc1cc(-c2ccc3c(c2)OCO3)ccc1O

logP [1]: 5.54
Structure (SMILES): C=CCc1cc(/C=N\c2ccc(N)cc2)c(O)c(-c2ccc(O)c(CC=C)c2)c1

IC50 (HepG2 [2]): 31.1 µM | logP [1]: 6.43 | IC50 (K562 [3]): 32.5 µM | IC50 (A549): 25.7 µM
Structure (SMILES): C=CCc1ccc(O)c(-c2cc(CC=C)c(O)c(C(C)(C)C)c2)c1

logP [1]: 5.35
Structure (SMILES): C=CCc1cc(/C=N/O)c(O)c(-c2ccc(O)c(CC=C)c2)c1

logP [1]: 5.07
Structure (SMILES): C=CCc1ccc(O)c(-c2ccc(OC)c(CC=C)c2)c1 [METHYLHONOKIOL]

logP [1]: 6.74
Structure (SMILES): C=CCc1cc(/C(CC)=C(\CC)c2ccc(O)c(CC=C)c2)ccc1O

logP [1]: 4.27
Structure (SMILES): C=CCc1cc(CO)c(O)c(-c2ccc(O)c(CC=C)c2)c1

logP [1]: 5.21
Structure (SMILES): C=CCc1cc(-c2ccc(O)c(CC=C)c2)ccc1O

IC50 (HepG2 [2]): 25.3 µM | logP [1]: 3.08 | IC50 (K562 [3]): 100 µM | IC50 (A549): 90.4 µM
Structure (SMILES): C=CCc1ccc(O)c(-c2ccc(O)c(CC(O)CO)c2)c1 (stereo unspecified)

IC50 (HCT-116): > 40 µM | IC50 (HepG2 [6]): > 40 µM | logP [1]: 3.7 | IC50 (NCI-H1975): > 40 µM
Structure (SMILES): C=CCc1ccc(O)c(-c2ccc(O)c(CC(CO)OC)c2)c1 (stereo unspecified)

logP [1]: 4.8
Structure (SMILES): C=CCc1ccc(O)c(-c2cc(CC=C)ccc2O)c1 [MAGNOLOL]

logP [1]: 5.23
Structure (SMILES): C=CCc1ccc(O)c(-c2cc(/C=C(\C#N)C(=O)OCC)c(O)c(CC=C)c2)c1

IC50 (HepG2 [2]): 107 µM | logP [1]: 4.79 | IC50 (K562 [3]): 67.9 µM | IC50 (A549): 71.5 µM
Structure (SMILES): C=CCc1ccc(O)c(-c2ccc3oc(C)cc3c2)c1

logP [1]: 5.14
Structure (SMILES): C=CCc1ccc(O)c(-c2cc(/C=N/O)c(O)c(CC=C)c2)c1

IC50 (HepG2 [2]): 126 µM | logP [1]: 4.65 | IC50 (K562 [3]): 126 µM | IC50 (A549): 116 µM
Structure (SMILES): C=CCc1ccc(O)c(-c2ccc3c(c2)CC(C)O3)c1 (stereo unspecified)

logP [1]: 4.98
Structure (SMILES): C=CCc1cc(-c2cccc(CC=C)c2O)ccc1O

logP [1]: 4.82
Structure (SMILES): C=CCc1ccc(Oc2cc(CC=C)ccc2O)cc1 [ISOMAGNOLOL]

logP [1]: 5.38
Structure (SMILES): C=CCc1cc(Cc2ccc(O)c(CC=C)c2)ccc1O

IC50 (HepG2 [2]): > 128 µM | logP [1]: 1.16 | IC50 (K562 [3]): > 128 µM | IC50 (A549): > 128 µM
Structure (SMILES): OCC(O)Cc1ccc(O)c(-c2ccc(O)c(CC(O)CO)c2)c1 (stereo unspecified)

logP [1]: 5.28
Structure (SMILES): C=CCc1cc(-c2ccc(OC)c(CC=C)c2)ccc1O

Further lines, the compound ahead of its results:

Structure (SMILES): COc1ccc(-c2cc(/C=C/C=O)ccc2O)cc1/C=C/C=O
logP [1]: 4.34

Structure (SMILES): CCCc1cc(C)c(O)c(-c2cc(C)c(O)c(CCC)c2)c1
IC50 (HepG2 [2]): 34.5 µM | logP [1]: 6.51 | IC50 (K562 [3]): 26.2 µM | IC50 (A549): 29.2 µM

Structure (SMILES): C=CCc1cc(CN2CCN(C)CC2)c(O)c(-c2cc(CC=C)c(O)c(CN3CCN(C)CC3)c2)c1
IC50 (K562 [4]): > 40 µM | logP [1]: 4.04 | IC50 (HepG2 [5]): > 40 µM

Structure (SMILES): C=CCc1cc(NC(C)=O)c(O)c(-c2cc(CC=C)c(O)c(NC(C)=O)c2)c1
IC50 (HepG2 [2]): > 128 µM | logP [1]: 3.09 | IC50 (K562 [3]): > 128 µM | IC50 (A549): > 128 µM

Structure (SMILES): C=CCc1cc(C=O)c(OCC)c(-c2ccc(OCC)c(CC=C)c2)c1
logP [1]: 5.82

Structure (SMILES): C=CCc1ccc(O)c(-c2ccc(OCC)c(CC=C)c2)c1
logP [1]: 5.45

Structure (SMILES): C=CCc1cc(CN(C)C)c(O)c(-c2cc(CC=C)c(O)c(CN(C)C)c2)c1
IC50 (HepG2 [2]): 47.5 µM | logP [1]: 4.26 | IC50 (K562 [3]): 31.6 µM | IC50 (A549): 60.8 µM

Structure (SMILES): C=CCc1cc(N)c(O)c(-c2cc(N)c(O)c(CC=C)c2)c1
IC50 (HepG2 [2]): > 128 µM | logP [1]: 3.62 | IC50 (K562 [3]): > 128 µM | IC50 (A549): > 128 µM

Structure (SMILES): C=CCc1cc(CN2CCC(O)CC2)c(O)c(-c2cc(CC=C)c(O)c(CN3CCC(O)CC3)c2)c1
IC50 (K562 [4]): 25.5 µM | logP [1]: 2.31 | IC50 (HepG2 [5]): > 40 µM

Structure (SMILES): C/C=C/c1ccc(O)c(-c2cc(/C=C/C)ccc2O)c1
logP [1]: 5.36

Structure (SMILES): C=CCc1cc(CN2CCSCC2)c(O)c(-c2cc(CC=C)c(O)c(CN3CCSCC3)c2)c1
IC50 (K562 [4]): > 40 µM | logP [1]: 5.03 | IC50 (HepG2 [5]): > 40 µM

Structure (SMILES): C=CCc1cc(/C=N\C2CCCCC2)c(O)c(-c2ccc(O)c(CC=C)c2)c1
logP [1]: 6.67

Structure (SMILES): CCCc1ccc(O)c(-c2ccc(O)c(CCC)c2)c1
IC50 (HepG2 [2]): 30.8 µM | logP [1]: 5.97 | IC50 (K562 [3]): 18.2 µM | IC50 (A549): 30.4 µM

Structure (SMILES): C=CCc1cc(C(C)(C)c2ccc(O)c(CC=C)c2)ccc1O
logP [1]: 5.8

Structure (SMILES): C=CCc1cc(-c2ccc(OC)c(CC=C)c2)c(O)c(-c2ccc(OC)c(CC=C)c2)c1
logP [1]: 7.61

Structure (SMILES): C=CCc1cc(/C=C2\SC(=O)NC2=O)c(O)c(-c2cc(/C=C3\SC(=O)NC3=O)c(O)c(CC=C)c2)c1
logP [1]: 3.74

Structure (SMILES): C=CCc1cc(N=O)c(O)c(-c2cc(CC=C)c(O)c(N=O)c2)c1
IC50 (HepG2 [2]): > 128 µM | logP [1]: 4.45 | IC50 (K562 [3]): > 128 µM | IC50 (A549): > 128 µM

Structure (SMILES): C=CCc1cc(-c2ccc3c(c2)OCCO3)ccc1OC
logP [1]: 4.05
